In ChEMBL document CHEMBL1140117, “Structure-activity relationship studies for the peptide portion of the bladder epithelial cell antiproliferative factor from interstitial cystitis patients” (2008) one finds Activity data, which are given here for 17 compounds.

The source made the active and inactive calls. Starred links: 1 amine or outer side, 2 acyl side, 3 side chain; linkers in the order of their positions; H or OH if unused. Positions of bridges follow the written chain, without caps; N, C: chain ends. Non-standard residues stand in square brackets, D forms with d. Residues, ends and D or L forms follow the SMILES beside them. *: point of attachment. X3 = CC(=O)N[C@H]1[C@@H](O[C@H](C)[C@H](NO[*:2])C(=O)[*:1])O[C@H](CO)[C@H](O)[C@@H]1O[C@@H]1O[C@H](CO)[C@H](O)[C@H](O)[C@H]1O; X1 = CC(=O)N[C@@H]1[C@@H](O[C@@H]2O[C@H](CO)[C@H](O)[C@H](O)[C@H]2O)[C@@H](O)[C@@H](CO)O[C@@H]1*; X2 = CC1(C)OC[C@@H](C(=O)[*:2])N1[*:1]

One test has as its system Epithelial cell. Description: Antiproliferative activity against human bladder epithelial cells assessed as inhibition of [3H]thymidine incorporation at <25 uM after 48 hrs relative to as-APF. It counts as functional, cell-based. An outline of the steps: (§1)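 Primary normal human bladder epithelial cells, explanted from cystoscopy biopsies, plated at 1.5 × 10⁴ cells/well in MEM with 10% heat-inactivated FBS. Congeners dissolved in acetonitrile/water (1:1), added in serum-free MEM in 10-fold dilutions up to the 25 µM assay cutoff. Incubated 48 h at 37 °C, 5% CO₂. ³H-thymidine uptake counted on filters. Activity expressed relative to the standard control run on each plate. Triplicates, at least two runs, ANOVA.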
In the case of `CC(=O)N[C@H]1[C@@H](O[C@H](C)[C@H](N)C(=O)N[C@H](C(=O)N2CCC[C@H]2C(=O)N[C@@H](C)C(=O)NCC(=O)N[C@H](C(=O)N[C@H](C(=O)N[C@H](C(=O)NCC(=O)O)C(C)C)C(C)C)C(C)C)C(C)C)O[C@H](CO)[C@H](O)[C@@H]1O[C@@H]1O[C@H](CO)[C@H](O)[C@H](O)[C@H]1O` (H-T(X1)VPAGVVVG-OH), the outcome was inactive.
Still for that read-out and setting: to `CC(=O)N[C@H]1[C@@H](O[C@H](C)[C@H](N)C(=O)N[C@H](C(=O)N2CCC[C@H]2C(=O)NCCCCCCCCCCCC(=O)O)C(C)C)O[C@H](CO)[C@H](O)[C@@H]1O[C@@H]1O[C@H](CO)[C@H](O)[C@H](O)[C@H]1O` belongs “inactive”; to `CC(=O)N[C@H]1[C@@H](O[C@H](C)[C@H](N)C(=O)N[C@H](C(=O)N2CCC[C@H]2C(=O)N[C@@H](C)C(=O)N[C@@H](C)C(=O)N[C@H](C(=O)N[C@H](C(=O)N[C@H](C(=O)N[C@@H](C)C(=O)N[C@@H](CCC(=O)O)C(=O)O)C(C)C)C(C)C)C(C)C)C(C)C)O[C@H](CO)[C@H](O)[C@@H]1O[C@@H]1O[C@H](CO)[C@H](O)[C@H](O)[C@H]1O` (H-T(X1)VPAAVVVAE-OH), “inactive”.
Same read-out and setting: in the case of `CC(=O)N[C@H]1[C@@H](O[C@H](C)[C@H](N)C(=O)N[C@H](C(=O)N2CCC[C@H]2C(=O)N[C@@H](C)C(=O)N[C@@H](C)C(=O)N[C@H](C(=O)N[C@H](C(=O)O)C(C)C)C(C)C)C(C)C)O[C@H](CO)[C@H](O)[C@@H]1O[C@@H]1O[C@H](CO)[C@H](O)[C@H](O)[C@H]1O` (H-T(X1)VPAAVV-OH) it was “inactive”; in that of `CC(=O)N[C@H]1[C@@H](O[C@H](C)[C@H](N)C(=O)N[C@@H](CC(C)C)C(=O)N2CCC[C@H]2C(=O)N[C@@H](C)C(=O)N[C@@H](C)C(=O)N[C@H](C(=O)N[C@H](C(=O)N[C@H](C(=O)N[C@@H](C)C(=O)O)C(C)C)C(C)C)C(C)C)O[C@H](CO)[C@H](O)[C@@H]1O[C@@H]1O[C@H](CO)[C@H](O)[C@H](O)[C@H]1O` (H-T(X1)LPAAVVVA-OH), “inactive”.
Still for that read-out and setting: in the case of `CC(=O)N[C@H]1[C@@H](O[C@H](C)[C@H](N)C(=O)N[C@H](C(=O)N2CCC[C@@H]2C(=O)N[C@@H](C)C(=O)N[C@@H](C)C(=O)N[C@H](C(=O)N[C@H](C(=O)N[C@H](C(=O)N[C@@H](C)C(=O)O)C(C)C)C(C)C)C(C)C)C(C)C)O[C@H](CO)[C@H](O)[C@@H]1O[C@@H]1O[C@H](CO)[C@H](O)[C@H](O)[C@H]1O` it was “inactive”; in that of `CC(=O)N[C@H]1[C@@H](O[C@H](C)[C@H](N)C(=O)N[C@H](C(=O)N2[C@H](C(=O)N[C@@H](C)C(=O)N[C@@H](C)C(=O)N[C@H](C(=O)N[C@H](C(=O)N[C@H](C(=O)N[C@@H](C)C(=O)O)C(C)C)C(C)C)C(C)C)COC2(C)C)C(C)C)O[C@H](CO)[C@H](O)[C@@H]1O[C@@H]1O[C@H](CO)[C@H](O)[C@H](O)[C@H]1O` (H-T(X1)V[X2]AAVVVA-OH), “inactive”.
On to `CC(=O)N[C@H]1[C@@H](O[C@H](C)[C@H](N)C(=O)N[C@H](C(=O)N2CCC[C@H]2C(=O)N[C@@H](C)C(=O)N[C@@H](C)C(=O)O)C(C)C)O[C@H](CO)[C@H](O)[C@@H]1O[C@@H]1O[C@H](CO)[C@H](O)[C@H](O)[C@H]1O` (H-T(X1)VPAA-OH), for which the outcome was inactive.
Take `CC(=O)N[C@H]1[C@@H](O[C@H](C)[C@H](N)C(=O)N[C@H](C(=O)N2CCC[C@H]2C(=O)N[C@@H](C)C(=O)N[C@@H](C)C(=O)N[C@H](C(=O)N[C@H](C(=O)N[C@H](C(=O)N[C@@H](C)C(=O)N[C@@H](CCCCN)C(=O)O)C(C)C)C(C)C)C(C)C)C(C)C)O[C@H](CO)[C@H](O)[C@@H]1O[C@@H]1O[C@H](CO)[C@H](O)[C@H](O)[C@H]1O` (H-T(X1)VPAAVVVAK-OH): the outcome was inactive.
The same measure, in the same setting: to `CC(=O)N[C@H]1[C@@H](O[C@H](C)[C@@H]2NOC(=O)[C@H](C)NC(=O)[C@H](C(C)C)NC(=O)[C@H](C(C)C)NC(=O)[C@H](C(C)C)NC(=O)[C@H](C)NC(=O)[C@H](C)NC(=O)[C@@H]3CCCN3C(=O)[C@H](C(C)C)NC2=O)O[C@H](CO)[C@H](O)[C@@H]1O[C@@H]1O[C@H](CO)[C@H](O)[C@H](O)[C@H]1O` (VPAAVVVA; linker N-C via X3) belongs “inactive”.
On the same count and under the same terms, to `CC(=O)N[C@H]1[C@@H](O[C@H](C)[C@H](N)C(=O)N[C@H](C(=O)N2CCC[C@H]2C(=O)N[C@@H](C)C(=O)N[C@@H](C)C(=O)N[C@H](C(=O)N[C@H](C(=O)N[C@@H](C)C(=O)N[C@H](C(=O)O)C(C)C)C(C)C)C(C)C)C(C)C)O[C@H](CO)[C@H](O)[C@@H]1O[C@@H]1O[C@H](CO)[C@H](O)[C@H](O)[C@H]1O` (H-T(X1)VPAAVVAV-OH) belongs “inactive”.
Still for that read-out and setting: to `CC(=O)N[C@H]1[C@@H](O[C@H](C)[C@H](N)C(=O)N[C@@H](Cc2ccc(O)cc2)C(=O)N2CCC[C@H]2C(=O)N[C@@H](C)C(=O)N[C@@H](C)C(=O)N[C@H](C(=O)N[C@H](C(=O)N[C@H](C(=O)N[C@@H](C)C(=O)O)C(C)C)C(C)C)C(C)C)O[C@H](CO)[C@H](O)[C@@H]1O[C@@H]1O[C@H](CO)[C@H](O)[C@H](O)[C@H]1O` (H-T(X1)YPAAVVVA-OH) belongs “inactive”; to `CC[C@H](C)[C@H](NC(=O)[C@H](C)NC(=O)[C@H](C)NC(=O)[C@@H]1CCCN1C(=O)[C@@H](NC(=O)[C@@H](N)[C@@H](C)O[C@H]1O[C@H](CO)[C@H](O)[C@H](O[C@@H]2O[C@H](CO)[C@H](O)[C@H](O)[C@H]2O)[C@H]1NC(C)=O)C(C)C)C(=O)N[C@H](C(=O)N[C@H](C(=O)N[C@@H](C)C(=O)O)[C@@H](C)CC)C(C)C` (H-T(X1)VPAAIVIA-OH), “inactive”.
On to `CC(=O)N[C@H]1[C@@H](O[C@H](C)[C@H](N)C(=O)N[C@H](C(=O)N2CCC[C@H]2C(=O)N[C@@H](C)C(=O)N[C@@H](C)C(=O)N[C@H](C(=O)N[C@@H](C(=O)N[C@H](C(=O)N[C@@H](C)C(=O)O)C(C)C)C(C)C)C(C)C)C(C)C)O[C@H](CO)[C@H](O)[C@@H]1O[C@@H]1O[C@H](CO)[C@H](O)[C@H](O)[C@H]1O`, for which the outcome was inactive.

Test system in the next test: not listed separately
Description: Antiproliferative activity against human bladder epithelial cells assessed as inhibition of [3H]thymidine incorporation after 48 hrs relative to as-APF. Format: functional, Epithelial cell. Set-up: scale not given: the % may be the effect or the level left. An outline of the steps: as §1
For orientation: Dividing cells build labelled thymidine or BrdU into new DNA.
With `CC(=O)N[C@H]1[C@@H](OC[C@H](N)C(=O)N[C@@H](CC(C)C)C(=O)N2CCC[C@H]2C(=O)N[C@@H](C)C(=O)N[C@@H](C)C(=O)N[C@H](C(=O)N[C@H](C(=O)N[C@H](C(=O)N[C@@H](C)C(=O)O)C(C)C)C(C)C)C(C)C)O[C@H](CO)[C@H](O)[C@@H]1O[C@@H]1O[C@H](CO)[C@H](O)[C@H](O)[C@H]1O` (H-S(X1)LPAAVVVA-OH), the Activity is given as 1%.
Still for that read-out and setting: to `CC(=O)N[C@H]1[C@@H](O[C@H](C)[C@H](N)C(=O)N[C@H](C(=O)N2CCC[C@H]2C(=O)N[C@@H](C)C(=O)N[C@@H](C)C(=O)N[C@@H](C)C(=O)N[C@@H](C)C(=O)N[C@@H](C)C(=O)N[C@@H](C)C(=O)O)C(C)C)O[C@H](CO)[C@H](O)[C@@H]1O[C@@H]1O[C@H](CO)[C@H](O)[C@H](O)[C@H]1O` (H-T(X1)VPAAAAAA-OH) belongs 1%; to `CC(=O)N[C@H]1[C@@H](O[C@H](C)[C@H](N)C(=O)N[C@H](C(=O)N2CCC[C@H]2C(=O)N[C@@H](C)C(=O)N[C@@H](C)C(=O)N[C@H](C(=O)N[C@H](C(=O)N[C@H](C(=O)N[C@@H](CC(C)C)C(=O)O)C(C)C)C(C)C)C(C)C)C(C)C)O[C@H](CO)[C@H](O)[C@@H]1O[C@@H]1O[C@H](CO)[C@H](O)[C@H](O)[C@H]1O` (H-T(X1)VPAAVVVL-OH), 0.01%.
